# A selection: hits, their analogues and other compounds. The true share with any hit is near 3.5%.
# RGS4 block – RGS4 inhibitors, primary screen, cell-based, HEK293 M3R inducible RGS4, calcium flux; Regulator of G-protein signaling 4 (Homo sapiens), P49798; Fluo-4 calcium flux; hits give high values; triggered by carbachol at its EC20; B-score at 10 µM; 310,000 tested, 0.45% active; AID 463165, 2010;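 active = B-score, a plate-corrected calcium signal, over three deviations above library mean, with baseline fluorescence within five deviations of library mean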;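 also: RGS4 expression induced by doxycycline in cells with stable M3 receptor; B-score is computed from the integrated fluorescence ratio over baseline after carbachol; higher B-score means a larger calcium signal and so more RGS4 inhibition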
# Target sequence (P49798 whole entry, looked up): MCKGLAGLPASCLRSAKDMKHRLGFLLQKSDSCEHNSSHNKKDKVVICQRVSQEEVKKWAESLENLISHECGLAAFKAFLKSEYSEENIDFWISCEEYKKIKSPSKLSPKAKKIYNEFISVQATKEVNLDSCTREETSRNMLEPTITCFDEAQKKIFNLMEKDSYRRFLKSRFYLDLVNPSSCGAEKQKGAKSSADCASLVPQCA
# MrgX1 allo act – positive allosteric modulators of MrgX1, primary screen, HEK293 cells, Fluo-4 calcium flux | B-score at 10 µM | 310,000 tested, 0.63% active | Mas-related G-protein coupled receptor member X1 (Homo sapiens), Q96LB2 | FDSS; hits give high values;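 active = plate-corrected calcium response at least 3 library SD above typical, normal starting fluorescence, not activating the receptor alone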;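 also: compound read alongside a low EC10 to EC30 dose of BAM8-22 agonist; peak minus trough fluorescence over baseline measured at the second addition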
# Target sequence (Q96LB2 whole entry, looked up): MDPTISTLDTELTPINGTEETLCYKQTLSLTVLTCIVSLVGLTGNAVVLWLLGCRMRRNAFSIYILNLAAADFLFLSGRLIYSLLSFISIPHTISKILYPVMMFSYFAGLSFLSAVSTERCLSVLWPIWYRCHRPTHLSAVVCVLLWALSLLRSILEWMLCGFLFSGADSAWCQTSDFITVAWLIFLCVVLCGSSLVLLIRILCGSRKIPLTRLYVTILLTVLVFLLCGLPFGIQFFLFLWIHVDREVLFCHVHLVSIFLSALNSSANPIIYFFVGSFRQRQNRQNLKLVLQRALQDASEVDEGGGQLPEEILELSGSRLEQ
# MrgX1 antagonist – antagonists of human MrgX1 receptor, primary screen, HEK293 cells, Fluo-4 calcium flux | Mas-related G-protein coupled receptor member X1 (Homo sapiens), Q96LB2 | BAM8-22 antagonism; hits give low values | B-score at 10 µM | 310,000 tested, 1.3% active | AID 588676, 2011;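 active = calcium-response B-score plate-corrected more than 3 library SD below zero, starting fluorescence within 5 deviations, no agonist response on first addition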;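 also: peak minus trough fluorescence over baseline after final BAM8-22 challenge near maximal dose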
# MrgX1 ag – agonists of human MrgX1 receptor, primary screen, HEK293 cells, Fluo-4 calcium flux; Mas-related G-protein coupled receptor member X1 (Homo sapiens), Q96LB2; Fluo-4 calcium fluorescence, agonist mode; hits give high values; B-score at 10 µM; 310,000 tested, 0.44% active;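 active = calcium response B-score plate-corrected fluorescence ratio at least 3 library SD, with starting fluorescence B-score inside 5 SD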
#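 Assay system: stable human MrgX1 HEK293 cell line. Quantity: 15,000 cells per well. Schedule: cells plated overnight, dye loaded 0.5 h 37 °C, 0.5 h room temperature. Detection: Fluo-4 NW calcium-flux fluorescence, kinetic read. Read-out basis: peak-minus-minimum fluorescence over baseline, converted to B scores. Control set: positive and negative control wells on each plate.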
# RGS4 pot – RGS4 potentiators or activators, primary screen, cell-based, HEK293 M3R inducible RGS4, calcium flux | carbachol calcium flux Fluo4; hits give low values | B-score at 10 µM | 310,000 tested, 0.92% active;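 active = B-score of the integrated calcium signal more than 4 SD below the library mean, with starting fluorescence not abnormally high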;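 also: negative B-score means reduced calcium response which marks RGS4 activation or potentiation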
#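 Material: M3R-expressing HEK293 line, RGS4 induced by doxycycline | Schedule: Overnight RGS4 induction, 30 min dye load 37 °C, 20 min compound RT | Measured by: Fluo4 fluorescence kinetic imaging of calcium | Read-out: Integrated calcium ratio converted to B score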
# MrgX1 PAM conf – MrgX1 positive allosteric modulators, duplicate retest, confirmation, HEK293 cells, Fluo-4 calcium flux; Fluo-4 calcium fluorescence, FDSS; shares compounds with MrgX1 allo act; activation (ratio percentage), % at 10 µM; 1,200 tested, 13% active; AID 602413, 2012;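 active = ratio at least 3 SD above the weak peptide control, stable starting fluorescence, no direct agonism earlier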;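 also: compound followed by low BAM8-22 agonist challenge near EC20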
# HEK293 Ca flux – nonspecific calcium signal in parental HEK293, confirmation, counter-screen for MrgX1 antagonist project, parental HEK293 cells, Fluo-4 calcium flux. Fluo-4 calcium fluorescence, FDSS. 4,000 tested, 2% active. fluorescence ratio F(max-min)/F0 at 10 µM. shares compounds with MrgX1 antagonist;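 active = duplicate-averaged calcium fluorescence ratio at least three times the standard deviation of buffer wells, a nonspecific response in parental cells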
# HEK293 Ca counter – calcium response in parental HEK293 cells, primary screen, counter-screen for MrgX1 allosteric activator project, cell-based, Fluo-4 calcium flux, duplicate. 4,000 tested, 0.4% active. shares compounds with MrgX1 antagonist. AID 624114, 2012. fluorescence ratio F(max-min)/F0 at 10 µM. Fluo-4 fluorescence ratio; hits give high values;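 active = calcium fluorescence ratio, averaged over duplicates, at least 3 SD of the buffer-well ratio, meaning a nonspecific response in receptor-free cells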;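 also: untransfected parental HEK293 lacking MrgX1 used as counterscreen for MrgX1 allosteric activators; fluorescence change taken during the second addition on a kinetic imager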
# HEK293 Ca cntr2 – calcium response in parental HEK293 cells, primary screen, counter-screen for MrgX1 agonist project, cell-based, Fluo-4 calcium flux, duplicate, agonist mode; Fluo-4 calcium fluorescence (FDSS); hits give high values; shares compounds with MrgX1 antagonist; AID 624115, 2012; 4,000 tested, 8.7% active; fluorescence ratio F(max-min)/F0 at 10 µM;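 active = calcium fluorescence ratio at least three times the spread of buffer wells, meaning a non-specific response in parental cells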
# * = called active by the depositor; i = inactive; . = no result shown.
SMILES,RGS4 block,MrgX1 allo act,MrgX1 antagonist,MrgX1 ag,RGS4 pot,MrgX1 PAM conf,HEK293 Ca flux,HEK293 Ca counter,HEK293 Ca cntr2
O=C(NCc1cccs1)C1CCCN1C(=O)Nc1ccccc1Cl (stereo not given),i,i,i,i,i,.,.,.,.
Cc1ccccc1OCC(=O)Nc1ccccc1N1CCOCC1,i,6.8*,i,i,i,i,i,i,i
CN1CCC(=NNC(=O)C(=O)Nc2ccccc2F)CC1,i,i,i,i,i,.,.,.,.
CS(=O)(=O)N(CC(=O)N1CCN(c2cccc(Cl)c2)CC1)c1cccc(F)c1,i,8.2*,i,i,i,i,i,i,i
COc1nc(N)nc(NC23CC4CC(CC(C4)C2)C3)n1,i,15*,i,i,i,22%*,i,i,i
Cn1cccc1/C=N/NC(=O)C12CC3CC(CC(C3)C1)C2,i,i,i,i,i,.,.,.,.
O=[N+]([O-])c1ccc(Nc2nc(NCCO)nc(N3CCCC3)n2)cc1,i,i,i,i,i,.,.,.,.
Cc1cc(C)c(NC(=O)CNC(=O)COC(=O)C2CCN(c3ccc(C(F)(F)F)cn3)CC2)c(C)c1,i,7*,i,i,i,i,i,i,i
O=C(N/N=C\c1c(O)ccc2ccccc12)c1ccc(S(=O)(=O)N2CCCCC2)cc1,i,20*,i,i,i,i,0.42*,i,65*
O=C(NC12CC3CC(CC(C3)C1)C2)c1cc(F)c(F)c(F)c1F,i,6.6*,i,i,i,i,i,i,i
O=C(Cc1ccccc1[N+](=O)[O-])NCCCc1ccccc1,i,i,i,i,i,.,.,.,.
O=C(CSc1ccc(-c2cccs2)nn1)NCCc1ccccc1,i,i,i,i,i,.,.,.,.
C=CCn1c(=O)c(C(=O)Nc2ccccc2S(N)(=O)=O)c(O)c2ccccc21,i,8.4*,i,i,i,i,i,i,i
CSc1nccc(Nc2ccccc2)c1C#N,i,16*,i,i,i,8.6%*,i,i,i
Cc1ccnc(NS(=O)(=O)c2cccc([N+](=O)[O-])c2)c1,i,i,i,i,i,.,.,.,.
COc1ccc(N2CCN(C3CCN(S(=O)(=O)c4ccc(F)cc4)CC3)CC2)cc1,i,i,i,i,i,.,.,.,.
Cc1ccc(N(CC2CO2)S(=O)(=O)c2ccc(C)cc2)cc1 (stereo not given),i,i,i,i,i,.,.,.,.
CC1CCCC(C)N1C(=O)c1cc(-c2ccc(Cl)c(Cl)c2)on1 (stereo not given),i,7.8*,i,i,i,i,i,i,i
Cn1ncc(Cl)c1C(=O)Nc1nc2ccc(Cl)cc2s1,i,i,i,i,i,.,.,.,.
O=C1COc2ccc(S(=O)(=O)NCCc3ccccc3)cc2N1,i,i,i,i,i,.,.,.,.

# Compound activity as filed in PubChem.
